From ChEMBL document CHEMBL3259802, “Anticonvulsant evaluation of clubbed indole-1,2,4-triazine derivatives: a synthetic approach” (Eur J Med Chem, 2014)
The source made the active and inactive calls. No cut-off for these calls is given here.

What was measured:
[1] = Neurotoxicity in ip dosed Swiss albino mouse measured during phase 2 trials by rotarod test; format: toxicity, organism-based; details: in vivo
Summary of the method: (§1)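 Phase II quantitation: groups of six mice given a range of i.p. doses until at least three points fell within 10–90% seizure protection (MES or scPTZ) or rotarod neurotoxicity, tested at time of peak effect.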

[2] = system: Mus musculus; experiment: Anticonvulsant activity in Swiss albino mouse assessed as protection against maximal electroshock-induced seizures at 100 mg/kg, po administered 60 mins prior to maximal electroshock exposure by MES test; format: functional
Summary of the method: (§2)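 Mice (n=6/group) dosed orally at 100 mg/kg in 0.5% sodium carboxymethylcellulose 60 min before maximal electroshock (150 mA, 0.2 s, corneal electrodes). Duration of hind limb tonic extension noted; abolition scored as protection (% protected). Vehicle controls; mean ± SEM, one-way ANOVA followed by Dunnett's method.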

[3] = system: Mus musculus; experiment: Anticonvulsant activity in ip dosed Swiss albino mouse assessed as protection against maximal electroshock-induced tonic-clonic seizure spread measured after 0.5 hrs by MES test; format: functional; details: read-out: MED
Summary of the method: (§3)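 Swiss albino mice pre-screened 24 h earlier with 50 mA, 60 Hz, 0.2 s corneal shock; saline drop in eyes. Compounds in 0.5% sodium carboxymethylcellulose given i.p. at 30, 100 and 300 mg/kg; MES applied after 0.5 h and 4 h. Protection = abolition of hind limb tonic extensor component in half or more of four mice.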

[4] = system: Mus musculus; experiment: Anticonvulsant activity in ip dosed Swiss albino mouse assessed as protection against maximal electroshock-induced tonic-clonic seizure spread measured after 4 hrs by MES test; format: functional; details: read-out: MED; summary of the method: as §3
[5] = system: Mus musculus; experiment: Anticonvulsant activity in ip dosed Swiss albino mouse assessed as protection against pentylenetetrazole-induced seizures after 0.5 hrs; format: functional; details: read-out: MED
Summary of the method: (§4)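 Compounds in 0.5% sodium carboxymethylcellulose injected i.p. at 30, 100, 300 mg/kg (four mice per dose); at 0.5 h or 4 h, pentylenetetrazol 70 mg/kg given s.c. as 0.5% solution in posterior midline. Observation 30 min; absence of clonic spasm in half or more of animals scored as protection.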

[6] = system: Mus musculus; experiment: Anticonvulsant activity in ip dosed Swiss albino mouse assessed as protection against pentylenetetrazole-induced seizures after 4 hrs; format: functional; details: read-out: MED; summary of the method: as §4
[7] = system: Mus musculus; experiment: Neurotoxicity in Swiss albino mouse assessed as minimal motor impairment at 300 mg/kg, ip after 0.5 hrs by rotarod test; format: toxicity, organism-based; parameters: dose 300 mg/kg, route intraperitoneal; details: in vivo
Summary of the method: (§5)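 Rotarod minimal motor impairment: mice trained on 3.2 cm rod at 10 rpm; i.p. doses of 30, 100 and 300 mg/kg, four mice each, tested at 0.5 h and 4 h. Neurotoxicity = failure to stay on rod at least 1 min in each of three trials.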

[8] = system: Mus musculus; experiment: Neurotoxicity in Swiss albino mouse assessed as minimal motor impairment at 300 mg/kg, ip after 4 hrs by rotarod test; format: toxicity, organism-based; parameters: dose 300 mg/kg, route intraperitoneal; details: in vivo; summary of the method: as §5
[9] = system: Mus musculus; experiment: Anticonvulsant activity in Swiss albino mouse assessed as time duration of hind limb tonic extenstion at 100 mg/kg, po administered 60 mins prior to maximal electroshock exposure by MES test (reference value: 16.20 +/- 0.50 secs); format: functional, Hindlimb; summary of the method: as §2
[10] = system: Mus musculus; experiment: Neurotoxicity in Swiss albino mouse assessed as motor impairment at 100 mg/kg, po by rotarod test; format: toxicity, organism-based; parameters: dose 100 mg/kg, route oral; details: in vivo
Summary of the method: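 Mice trained on rotarod (3.2 cm, 10 rpm) received 100 mg/kg orally in 0.5% sodium carboxymethylcellulose; neurotoxicity scored as percentage of animals failing to keep equilibrium on rod for 60 s.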

[11] = system: Mus musculus; experiment: Anticonvulsant activity in ip dosed Swiss albino mouse assessed as protection against maximal electroshock-induced seizure measured at the time of peak effect during phase 2 trials by MES test; format: functional; summary of the method: as §1
[12] = system: Rattus norvegicus; experiment: Increase in GABA level in Wistar rat whole brain at 100 mg/kg, ip after 2 hrs measured per 100 mg of tissue (reference value: 46.8 +/- 6.03 ug); format: functional; details: route intraperitoneal
Summary of the method: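 Adult Wistar rats, six per group, given 100 mg/kg i.p. (clobazam 30 mg/kg p.o. reference); decapitated 2 h later, whole brains put into ice-cold 80% ethanol and GABA determined enzymatically in tissue extracts. Mean ± SEM; Student's t test versus control.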

[13] = system: Rattus norvegicus; experiment: Increase in GABA level in Wistar rat whole brain at 30 mg/kg, po for 7 days measured at 4 hrs after last drug dose per 100 mg of tissue (reference value: 49.2 +/- 3.01 ug); format: functional
[14] = system: Mus musculus; experiment: Anticonvulsant activity in Swiss albino mouse assessed as protection against maximal electroshock-induced tonic-clonic seizure spread measured at 300 mg/kg, ip after 0.5 hrs by MES test; format: functional, organism-based; parameters: dose 300 mg/kg
Summary of the method: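 Groups of four mice, screened 24 h beforehand with corneal shock (50 mA, 60 Hz, 0.2 s), saline drop in each eye. Test doses of 30, 100 or 300 mg/kg ip were suspended in 0.5% sodium carboxymethylcellulose. The shock was applied 0.5 h and 4.0 h after dosing. Protection: abolition of hind-limb tonic extension in half or more of the animals.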

[15] = system: Mus musculus; experiment: Anticonvulsant activity in Swiss albino mouse assessed as protection against maximal electroshock-induced tonic-clonic seizure spread measured at 300 mg/kg, ip after 4 hrs by MES test; format: functional, organism-based; parameters: dose 300 mg/kg; summary of the method: as §3
[16] = system: Mus musculus; experiment: Anticonvulsant activity in ip dosed Swiss albino mouse assessed as protection against pentylenetetrazole-induced seizure measured at the time of peak effect during phase 2 trials; format: functional; summary of the method: as §1
[17] = system: Mus musculus; experiment: Neurotoxicity in Swiss albino mouse assessed as minimal motor impairment at 100 mg/kg, ip after 0.5 hrs by rotarod test; format: toxicity, organism-based; parameters: dose 100 mg/kg, route intraperitoneal; details: in vivo; summary of the method: as §5
[18] = system: Mus musculus; experiment: Neurotoxicity in Swiss albino mouse assessed as minimal motor impairment at 100 mg/kg, ip after 4 hrs by rotarod test; format: toxicity, organism-based; parameters: dose 100 mg/kg, route intraperitoneal; details: in vivo; summary of the method: as §5
[19] = system: Mus musculus; experiment: Anticonvulsant activity in Swiss albino mouse assessed as decrease in time duration of hind limb tonic extenstion at 30 mg/kg, po administered 60 mins prior to maximal electroshock exposure by MES test; format: functional, organism-based; parameters: dose 30 mg/kg; details: Hindlimb
[20] = system: Mus musculus; experiment: Anticonvulsant activity in Swiss albino mouse assessed as protection against maximal electroshock-induced seizures at 30 mg/kg, po administered 60 mins prior to maximal electroshock exposure by MES test; format: functional
[21] = Displacement of [3H]BTX-B from neurotoxin site 2 of voltage-gated sodium channel in rat cerebral cortex synaptoneurosomes by scintillation counting analysis; format: tissue-based
[22] = organism: Rattus norvegicus; experiment: Displacement of [3H]BTX-B from neurotoxin site 2 of voltage-gated sodium channel in rat cerebral cortex synaptoneurosomes at 100 uM by scintillation counting analysis; format: tissue-based
[23] = system: Mus musculus; experiment: Anticonvulsant activity in Swiss albino mouse assessed as protection against PTZ-induced seizure at 200 mg/kg, po administered 60 mins prior to pentylenetetrazole challenge; format: functional
[24] = system: Mus musculus; experiment: Anticonvulsant activity in Swiss albino mouse assessed as protection against pentylenetetrazole-induced seizures at 300 mg/kg, ip after 0.5 hrs; format: functional, organism-based; parameters: dose 300 mg/kg; summary of the method: as §4
[25] = system: Rattus norvegicus; experiment: Increase in GABA level in Wistar rat whole brain at 30 mg/kg, po after 2 hrs measured per 100 mg of tissue (reference value: 46.8 +/- 6.03 ug); format: functional
[26] = system: Mus musculus; experiment: Anticonvulsant activity in Swiss albino mouse assessed as seizure latency to onset of clonus at 100 mg/kg, po administered 60 mins prior to pentylenetetrazole challenge (reference value: 1.54 +/- 0.90 mins); format: functional
[27] = system: Mus musculus; experiment: Anticonvulsant activity in Swiss albino mouse assessed as protection against PTZ-induced seizure at 100 mg/kg, po administered 60 mins prior to pentylenetetrazole challenge; format: functional
[28] = organism: Mus musculus; experiment: Protective index, ratio of TD50 for Swiss albino mouse to ED50 for anticonvulsant activity in PTZ-treated Swiss albino mouse

`NC1NC(=S)NN=C1n1c(-c2ccccc2)c(S(N)(=O)=O)c2cc(F)ccc21` (configuration not stated) showed a TD50 [1] of 225 mg/kg.
`NC1NC(=S)NN=C1n1c(-c2ccccc2)c(C(=O)O)c2cc([N+](=O)[O-])ccc21` (configuration not stated) gave a TD50 [1] of 180 mg/kg.
In the case of `NC(=O)c1c(-c2ccccc2)n(C2=NNC(=S)NC2N)c2ccc([N+](=O)[O-])cc12` (configuration not stated), the Activity [2] is reported as 50%, the minimal effective dose [3] is reported as 30 mg/kg and the minimal effective dose [4] is reported as 30 mg/kg. The minimal effective dose [5] was 300 mg/kg, the minimal effective dose [6] was 300 mg/kg and the Activity [7] was “Non-toxic”. The Activity [8] was “Non-toxic”, the Time [9] was 12.7 s and the Activity [10] was “Non-toxic”. The ED50 [11] was 24 mg/kg, the TD50 [1] was 125 mg/kg and the Activity [12] was 85.4 µg. For the same molecule, the Activity [13] was 88.4 µg.
For `CCC1(C)CC(=O)NC1=O` (configuration not stated) [ETHOSUXIMIDE], the Activity [14] was “inactive”, the Activity [15] was “inactive” and the minimal effective dose [5] was 100 mg/kg. For the same molecule, the minimal effective dose [6] was 300 mg/kg, the ED50 [11] was greater than 1000 mg/kg and the ED50 [16] was 130 mg/kg.
For `O=C1NC(=O)C(c2ccccc2)(c2ccccc2)N1` [PHENYTOIN], the Activity [17] was “Non-toxic”, the minimal effective dose [3] was 30 mg/kg and the minimal effective dose [4] was 30 mg/kg. The Activity [18] was “Non-toxic”, the inhibition [19] was “Active” and the Activity [20] was 100%. For the same molecule, the Activity [10] was “Non-toxic”, the IC50 [21] was 126 µM and the inhibition [22] was 49.6%.
Work on `NC1NC(=S)NN=C1n1c(-c2ccccc2)c(S(N)(=O)=O)c2cc(Cl)ccc21` (configuration not stated) yielded a TD50 [1] of 185 mg/kg.
For `CCCC(CCC)C(=O)[O-].[Na+]` [VALPROATE SODIUM], the Activity [23] was 100% and the Activity [10] was “Non-toxic”.
For `NC1NC(=S)NN=C1n1c(-c2ccccc2)c(C(=O)O)c2cc(C(F)(F)F)ccc21` (configuration not stated), the TD50 [1] was 100 mg/kg.
`CC(=O)c1c(-c2ccccc2)n(C2=NNC(=S)NC2N)c2ccc(C(F)(F)F)cc12` (configuration not stated) showed an Activity [2] of 33.3%, a minimal effective dose [3] of 30 mg/kg and a minimal effective dose [4] of 30 mg/kg. The Activity [24] was “inactive”, the minimal effective dose [6] was 300 mg/kg and the Activity [7] was “Non-toxic”. For the same molecule, the Activity [8] was “Non-toxic”, the Time [9] was 13.5 s and the ED50 [11] was 40 mg/kg. For the same molecule, the TD50 [1] was 95 mg/kg, the Activity [12] was 75.4 µg and the Activity [13] was 79.1 µg.
For `CN1C(=O)CC(=O)N(c2ccccc2)c2cc(Cl)ccc21` [CLOBAZAM], the Activity [13] was 110 µg and the Activity [25] was 101 µg.
In the case of `CC(=O)c1c(-c2ccccc2)n(C2=NNC(=S)NC2N)c2ccc(F)cc12` (configuration not stated), the Activity [2] is reported as 100%, the minimal effective dose [3] is reported as 30 mg/kg and the minimal effective dose [4] is reported as 30 mg/kg. For the same molecule, the minimal effective dose [5] was 100 mg/kg, the minimal effective dose [6] was 100 mg/kg and the Activity [7] was “Non-toxic”. For the same molecule, the Activity [8] was “Non-toxic”, the Time [9] was 5.4 s and the Time [26] was 9.8 min. The Activity [27] was 83.3%, the Activity [10] was “Non-toxic” and the ED50 [11] was 7 mg/kg. The TD50 [1] was 290 mg/kg, the ED50 [16] was 68 mg/kg and the “Ratio TD50/ED50” value [28] was 3.39. The Activity [12] was 93.5 µg, the Activity [13] was 110 µg and the IC50 [21] was 108 µM. The inhibition [22] was 50.4%.
